For data set [1] the following is noted: metabolite in human plasma; ref Quinete et al., 2017; cited from earlier work.
Data set [2] deals with T1, human estrogen sulfotransferase (SULT1E1) (Homo sapiens, UniProt P49888).
T1 sequence (P49888 1-294): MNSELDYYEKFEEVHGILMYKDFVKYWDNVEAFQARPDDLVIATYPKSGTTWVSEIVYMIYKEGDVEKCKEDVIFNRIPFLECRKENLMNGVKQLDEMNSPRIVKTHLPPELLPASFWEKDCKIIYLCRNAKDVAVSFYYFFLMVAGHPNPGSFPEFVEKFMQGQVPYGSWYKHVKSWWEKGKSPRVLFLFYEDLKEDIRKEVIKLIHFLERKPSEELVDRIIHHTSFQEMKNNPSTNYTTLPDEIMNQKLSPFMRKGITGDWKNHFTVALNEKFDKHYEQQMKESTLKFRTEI
The data set is described as follows: Inhibition of SULT1E1-catalyzed sulfation of [3H]estradiol. The note with it: 7.0 nM estradiol. The class given is biochemical. The essentials: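 Purified recombinant human enzyme expressed in E. coli BL21(DE3). Test compound added in ethanol at 0.01–10,000 nM. Equilibrated 3 min at 37 °C, started with 3.0 ng enzyme, run 4 min. Stopped with Tris-HCl pH 8.7 plus chloroform. Aqueous [3H]estradiol-3-sulfate counted by scintillation. Triplicates. IC50 fitted from % of control rate.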

For data set [3] the following is noted: circulating steroid in humans; ref White and Porterfield, 2013; cited from earlier work.

Structures can show the parent of a compound that is named as a salt.

As to `Oc1ccc(-c2ccc(Cl)cc2Cl)cc1Cl` [4’-OH-PCB 25, 2,3’,4-trichloro-4’-hydroxybiphenyl], the “estimated half-life in human plasma” value in data set [1] is 6.5 years.
For `Oc1ccc(-c2ccc(Cl)cc2)cc1` [4’-OH-PCB 3, 4-chloro-4’-hydroxybiphenyl], the “fold higher IC50 value for SULT1E1 than 4-OH-PCB 11 and 4’-OH PCB 25” value in data set [2] is roughly 200 fold.
Turning to `C[C@]12CC[C@H](OS(=O)(=O)O)CC1=CC[C@@H]1[C@@H]2CC[C@]2(C)C(=O)CC[C@@H]12` [DHEA-sulfate, dehydroepiandrosterone sulfate], the half-life in data set [3] is 7 to 10 h.
In the case of `C[C@]12CC[C@H](O)CC1=CC[C@@H]1[C@@H]2CC[C@]2(C)C(=O)CC[C@@H]12` [DHEA, dehydroepiandrosterone], the half-life in data set [3] is 0.25 to 0.5 h.
Consider `O=S(=O)(O)Oc1ccc(-c2ccc(Cl)cc2Cl)cc1Cl` [4’-PCB 25 Sulfate, 2,3’,4-trichloro-4’-biphenylsulfate], for which the “IC50 value for SULT1E1, fold greater than the estradiol concentration” value in data set [2] is recorded as “over 50 fold”.
